Active and inactive are the calls of the source.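 How the source made its calls, unless noted: active means fluorescence slope higher than the sample average by over 3 SD (cut at about -0.22 in these data, passing the limit was not always enough); inactive means the rest.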

The source of these data is PubChem BioAssay.

The nature of assay [1]: inhibitors of TNFa-induced NFkB p65 translocation, primary screen, imaging, HUVEC, MLSMR starter and 10KST1 sets (AID 438;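 active means inhibition above 20% together with a positive visual image hit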;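 further: compound added about 3h40 before a 20 min TNFalpha stimulation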;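 on inhibition: signal is the nuclear over cytoplasmic p65 intensity ratio per well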). The settings on record: HUVEC TNFa-induced p65 nuclear translocation; cell count: measured here: nuclei count (cytotoxicity indicator), at 2.08 µM; inhibition: at 2 µM, stronger effect = higher value, 0% TNFa-plus-vehicle, 100% no-TNFa wells.
Assay [2] in a line: endothelial E-selectin expression blockers – imaging, HUVEC, immunofluorescence, MLSMR starter and 10KST1 sets, primary screen (AID 487;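 active means visually confirmed hit in the image check and inhibition above 20%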;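 on inhibition: signal is fraction of cell area covered by stained E-selectin grains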;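 on nuclei count: 100% = median nuclei count of all wells on the same plate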). The settings on record: HUVEC TNFalpha-induced E-selectin immunofluorescence imaging, at 2 µM; inhibition: stronger effect = higher value; nuclei count: measured here: cell number, toxicity.
Assay [3] is described as follows: Primary imaging screen for DUSP6 inhibitors that restore phospho-Erk in transfected HeLa cells, chemical complementation (AID 609;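 active means compounds giving at least 50% inhibition in the cell-based MKP-3 phosphatase rescue imaging test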;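 on inhibition: phospho-Erk level distribution per well compared with pooled transfected vehicle control wells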). The settings on record: HeLa MKP-3 transfected, phospho-Erk imaging KS statistic, at 10 µM, cells stimulated with TPA for 15 min.
In assay [4] the target is Dual specificity protein phosphatase 6 (Homo sapiens) (UniProt Q16828). The assay is described as above. The settings on record: HeLa MKP-3 transfected, phospho-Erk imaging KS statistic; at 10 µM; stronger effect = higher value; cells stimulated with TPA for 15 min.
Assay [5] addresses Voltage-gated potassium channel subunit beta-2 (Rattus norvegicus) (UniProt P62483). Briefly: inhibitors of rat Kvbeta2 reductase activity – biochemical, NADPH fluorescence, primary screen (AID 622).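 Further: slope of raw intensity against log time taken from 70 to 1610 s.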 Conditions: recombinant KvBeta, 4-cyanobenzaldehyde reduction, at 10 µM, stronger effect = higher value.
Assay [6] shares this target. Description: enhancers of rat Kvbeta2 NADPH turnover – biochemical, NADPH fluorescence, primary screen (AID 623;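 active means NADPH fluorescence slope more negative than the mean of all samples by about 3 SD, 99.7% confidence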;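 further: fluorescence intensity change per second fitted from 20 to 320 s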). The settings on record: Recombinant KvBeta, NADPH fluorescence decrease slope, 10 min; at 10 µM; stronger effect = lower value.
Assay [7] has as its target Alpha-2C adrenergic receptor (Homo sapiens) (UniProt P18825). Description: compounds altering alpha2C-coupled GIRK flux – cell-based, HEK293 alpha2C/GIRK1/2, thallium flux, primary screen (AID 624;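 active means fluorescence slope after compound addition differing from the mean of all screened samples at 99.7% confidence, in either direction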;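 further: slope of fluorescence ratio to pre-addition baseline per second over 15 to 24 s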). The settings on record: thallium flux BTC fluorescence, at 10 µM, actives lie on both sides.
Assay [8] can be described thus: inhibitors of larval lipid processing in zebrafish, primary screen, whole organism, PED6 fluorescence, gall bladder and intestine (AID 686;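 active means a full or partial loss of lipid-probe fluorescence in the fish gall bladder, intestine or both, judged by eye; inactive means no fluorescence loss, or compound toxic to the fish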;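 further: larvae 5 to 7 days old with five fish per well; signal comes from phospholipase A2 cleavage of quenched PED6 carried via bile; overnight exposure to compound and PED6 before scoring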). The settings on record: Zebrafish larvae PED6 lipid processing, fluorescence scoring; screened at 20 µM (by protocol). The method, boiled down:
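System: live zebrafish larvae aged 5-7 days, whole organism; measure: graded gall bladder and intestinal fluorescence inhibition per well; incubation: overnight exposure; reagent: ingested quenched lipid PED6 at 100 nM; signal: By-eye fluorescence microscopy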

A short description of assay [9]: loss of swimming-algae plug formation – whole organism, Chlamydomonas reinhardtii, WT vs cilia-less mutant, absorbance, 96-well, primary screen (AID 463189;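 active means inhibition at or above 50% relative to wild type and mutant plate controls; inactive means inhibition below 50%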;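 further: 0% = wild type cc124 cells in DMSO and 100% = ciliumless bld1 mutant cells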). The settings on record: Chlamydomonas reinhardtii gravitaxis, OD600 absorbance, 2 days; at 10 µM; stronger effect = higher value.
The mark [10] stands for this setting: measured here: cell density z-score.
The mark [11] stands for this setting: measured here: nuclear c-Myc green intensity z-score.
Setting [12] is: measured here: nuclear pErk red intensity z-score, stronger effect = higher value.

Sequence of Dual specificity protein phosphatase 6 (Homo sapiens) (Q16828 whole entry, looked up): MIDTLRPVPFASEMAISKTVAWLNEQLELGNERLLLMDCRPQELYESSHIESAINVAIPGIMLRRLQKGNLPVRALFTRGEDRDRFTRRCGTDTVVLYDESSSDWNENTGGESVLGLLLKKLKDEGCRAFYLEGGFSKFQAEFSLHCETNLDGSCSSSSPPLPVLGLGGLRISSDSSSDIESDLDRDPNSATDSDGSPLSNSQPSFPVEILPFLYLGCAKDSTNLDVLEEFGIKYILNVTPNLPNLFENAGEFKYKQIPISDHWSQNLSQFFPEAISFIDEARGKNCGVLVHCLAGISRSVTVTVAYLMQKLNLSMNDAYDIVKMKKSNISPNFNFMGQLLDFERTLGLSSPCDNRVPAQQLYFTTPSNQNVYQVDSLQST
Sequence of Alpha-2C adrenergic receptor (Homo sapiens) (P18825 whole entry, looked up): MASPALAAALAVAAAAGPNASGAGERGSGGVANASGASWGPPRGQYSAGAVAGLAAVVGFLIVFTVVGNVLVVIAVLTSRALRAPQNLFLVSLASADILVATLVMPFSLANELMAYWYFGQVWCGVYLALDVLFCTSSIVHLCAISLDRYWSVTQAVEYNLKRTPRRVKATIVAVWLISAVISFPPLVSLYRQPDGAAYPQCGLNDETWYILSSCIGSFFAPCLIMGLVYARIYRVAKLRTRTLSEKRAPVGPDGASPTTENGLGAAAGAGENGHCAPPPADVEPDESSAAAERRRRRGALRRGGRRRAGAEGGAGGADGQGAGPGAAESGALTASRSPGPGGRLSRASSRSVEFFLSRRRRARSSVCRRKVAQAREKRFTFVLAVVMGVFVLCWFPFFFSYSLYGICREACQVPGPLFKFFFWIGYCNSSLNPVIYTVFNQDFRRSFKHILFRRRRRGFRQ
Sequence of Voltage-gated potassium channel subunit beta-2 (Rattus norvegicus) (P62483 whole entry, looked up): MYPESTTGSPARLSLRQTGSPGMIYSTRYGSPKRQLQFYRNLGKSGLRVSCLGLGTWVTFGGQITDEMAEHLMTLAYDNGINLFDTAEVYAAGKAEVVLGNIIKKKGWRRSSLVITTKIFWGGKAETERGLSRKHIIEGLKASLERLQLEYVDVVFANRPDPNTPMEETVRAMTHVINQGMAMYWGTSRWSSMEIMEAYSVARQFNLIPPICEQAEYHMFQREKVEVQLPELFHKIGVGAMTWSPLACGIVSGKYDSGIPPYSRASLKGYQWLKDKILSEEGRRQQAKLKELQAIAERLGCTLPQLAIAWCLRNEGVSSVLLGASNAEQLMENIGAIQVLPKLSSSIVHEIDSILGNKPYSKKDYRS

One may read the inhibition as the drop in the measured response relative to a control, in per cent. As to `CCOc1cccc(C2C(C#N)=C(N)Oc3cc(C)oc(=O)c32)c1OCC` (stereo unspecified), in [1], the cell count was 362. The inhibition is -24.9% (inactive) in assay [1], -67.3% (inactive) in [2], 8.76% (inactive) in assay [4] and 10.1% (inactive) in assay [9]. In addition, in assay [2], the nuclei count was found to be 143%. Also, the values for the z-score in assay [3] (setting [10]), in [3] (setting [11]) and in [3] (setting [12]) were 0.354, -0.768 and 1.02, respectively. The fluorescence slope in assay [5] was -0.441 (inactive). Besides, in assay [6], the NADPH fluorescence slope is -0.000143 (inactive). For the same molecule, the slope in [7] is 0.00434 (inactive). For the same molecule, the molecule was classed as inactive in assay [8].
As for `COc1cccc(-c2nc(N3CCC(C)CC3)c3ccccc3n2)c1O`, the cell count in assay [1] was found to be 573. Moreover, the inhibition in assay [1] was -3.3% (inactive); in [2], 48.3% (inactive); in assay [4] it was -12.3% (inactive); in assay [9], 9.22% (inactive). The molecule also showed a nuclei count in assay [2] of 120%. The results for the z-score in assay [3] (setting [10]), in assay [3] (setting [11]) and in assay [3] (setting [12]) were 0.534, -0.819 and 1.15, respectively. The fluorescence slope in [5] was -0.409 (inactive). In assay [6], the NADPH fluorescence slope is -3.4e-05 (inactive). In addition, the slope in assay [7] was 0.00378 (inactive). In assay [8], the result was inactive.
Consider `c1ccc(-c2nnc3sc(Cc4cccs4)nn23)cc1`, for which the cell count in assay [1] was 602. The inhibition in [1] is -16% (inactive); in assay [2], -149% (inactive); in [4], 11.9% (inactive); in assay [9] it was 21.4% (inactive). Moreover, the nuclei count in assay [2] worked out at 174%. For the same molecule, the values for the z-score in [3] (setting [10]), in assay [3] (setting [11]) and in assay [3] (setting [12]) were 0.71, -1.88 and -0.974, respectively. Also, the fluorescence slope in assay [5] is -0.467 (inactive). In addition, in [6], the NADPH fluorescence slope is -0.000133 (inactive). For the same molecule, in assay [7], the slope is 0.00581 (inactive). Further, the outcome in [8] is “active; no signal in gallbladder only”.
Take `CC1(C)Cc2c(sc3nc4n(c(=N)c23)CCC4)CO1`: the cell count in assay [1] came to 678. For the same molecule, the inhibition in assay [1] was -24.9% (inactive); in [2], -38.1% (inactive); in assay [4], -13.9% (inactive); in assay [9], -6.56% (inactive). The same molecule yielded a nuclei count in [2] of 164%. Further, the z-score in assay [3] (setting [10]) is -0.552; in [3] (setting [11]), 1.24; in assay [3] (setting [12]) it was 2.19. Further, the fluorescence slope in assay [5] was -0.416 (inactive). Moreover, the NADPH fluorescence slope in assay [6] is -4.6e-05 (inactive). Besides, the slope in [7] is 0.00517 (inactive). Besides, the molecule was called inactive in assay [8].
As for `COc1ccc(CCNC2CC(C)N(C)CC2C)cc1OC` (stereo unspecified), the cell count in assay [1] is 549. Moreover, the inhibition in [1] was -11.3% (inactive); in assay [2] it was -75.9% (inactive); in [4], -0.608% (inactive); in assay [9] it was 12.3% (inactive). Moreover, the nuclei count in [2] came to 170%. Moreover, the z-score was 0.099 in [3] (setting [10]), -0.11 in assay [3] (setting [11]) and 2.07 in [3] (setting [12]). Also, in [5], the fluorescence slope is -0.515 (inactive). Also, the NADPH fluorescence slope in assay [6] is -3e-05 (inactive). In [7], the slope was 0.00466 (inactive). Further, the result in assay [8] was inactive.
Turning to `COC(=O)CC1=C(C(=O)OC)C(c2ccncc2)C(C#N)=C(N)O1` (stereo unspecified), the cell count in assay [1] is 492. In addition, the inhibition in [1] is -3.8% (inactive); in assay [2], -58.7% (inactive); in assay [4], 16.8% (inactive); in assay [9] it was 24.5% (inactive). Moreover, in assay [2], the nuclei count turned out to be 157%. Besides, the z-score in assay [3] (setting [10]) was 1.74; in assay [3] (setting [11]) it was -0.108; in assay [3] (setting [12]), -0.84. Also, the fluorescence slope in assay [5] was -0.366 (inactive). The NADPH fluorescence slope in [6] was 1e-05 (inactive). Moreover, the slope in [7] is 0.00477 (inactive). Also, the outcome in assay [8] was inactive.
Consider `COc1ccccc1-c1nnc2sc(COc3ccccc3)nn12`, for which the cell count in assay [1] was 670. Besides, the inhibition in assay [1] is -8.1% (inactive); in assay [2] it was -201% (inactive); in assay [4], -16.8% (inactive); in assay [9], 5.33% (inactive). The same molecule returned a nuclei count in [2] of 161%. Besides, the figures for the z-score in [3] (setting [10]), in assay [3] (setting [11]) and in assay [3] (setting [12]) were 0.204, -1.19 and 2.54, respectively. Besides, the fluorescence slope in assay [5] was -0.444 (inactive). For the same molecule, the NADPH fluorescence slope in assay [6] is -0.000151 (inactive). Moreover, the slope in assay [7] was 0.00451 (inactive). For the same molecule, the result in [8] was inactive.
With `COc1cccc(/C=C2/CN(C)CC3=C2OC(N)=C(C#N)C3c2cccc(OC)c2)c1` (stereo unspecified), the cell count in [1] was 562. Further, the inhibition in [1] was -0.3% (inactive); in assay [2] it was -91.1% (inactive); in assay [4] it was -1.12% (inactive); in assay [9], 3.47% (inactive). Moreover, the nuclei count in [2] is 190%. For the same molecule, the figures for the z-score in [3] (setting [10]), in assay [3] (setting [11]) and in assay [3] (setting [12]) were 1.7, -1.04 and -1.64, respectively. Also, the fluorescence slope in assay [5] is -0.289 (inactive). For the same molecule, the NADPH fluorescence slope in assay [6] is 4.6e-07 (inactive). For the same molecule, in assay [7], the slope is 0.00546 (inactive). Moreover, the call in [8] was inactive.
Consider `Cc1c(C(Nc2ccccn2)c2ccccc2)c(=O)n(-c2ccccc2)n1C` (stereo unspecified), for which the cell count in assay [1] was 522. The inhibition in assay [1] is -5.3% (inactive); in [2] it was -96.1% (inactive); in assay [4], -9.7% (inactive); in [9] it was 23.1% (inactive). Further, the nuclei count in [2] amounted to 136%. Also, the z-score in assay [3] (setting [10]) is -0.885; in [3] (setting [11]) it was 0.0466; in assay [3] (setting [12]), 1.12. For the same molecule, in [5], the fluorescence slope is -0.508 (inactive). Further, the NADPH fluorescence slope in assay [6] is -9.6e-05 (inactive). Further, the slope in [7] was 0.00524 (inactive). Further, the call in [8] was inactive.
Take `CCN(CC)CCNC(=O)c1c(C)oc2cc(Br)c(OC)cc12`: the cell count in assay [1] turned out to be 496. Moreover, the inhibition in assay [1] is -8.7% (inactive); in assay [2] it was -70.3% (inactive); in assay [4], 15.8% (inactive); in assay [9] it was -1.94% (inactive). This molecule also registered a nuclei count in assay [2] of 112%. The z-score in assay [3] (setting [10]) is 2.28; in assay [3] (setting [11]), 0.845; in assay [3] (setting [12]) it was -0.848. The fluorescence slope in assay [5] is -0.55 (inactive). Further, the NADPH fluorescence slope in assay [6] is -3.1e-05 (inactive). For the same molecule, the slope in assay [7] is 0.0063 (inactive). Moreover, the molecule was called inactive in assay [8].
In the case of `COc1cccc(-c2nnc3sc(-c4ccccc4)nn23)c1`, in [1], the cell count turned out to be 659. Besides, the inhibition in assay [1] is 1.9% (inactive); in assay [2], -40.1% (inactive); in assay [4], -15% (inactive); in assay [9] it was -5.58% (inactive). Further, the nuclei count in [2] was 160%. For the same molecule, the z-score was -2.38 in [3] (setting [10]), 2.05 in assay [3] (setting [11]) and 2 in assay [3] (setting [12]). In assay [5], the fluorescence slope was -0.424 (inactive). Moreover, the NADPH fluorescence slope in [6] is -0.000144 (inactive). In addition, the slope in assay [7] is 0.00489 (inactive). Moreover, the molecule was classed as inactive in [8].
In the case of `Cc1cc(C)n(C(=O)CN2C(=O)CCC2=O)n1`, in [1], the cell count is 406. Further, the inhibition in assay [1] was -19% (inactive); in assay [2] it was -169% (inactive); in [4], -5.62% (inactive); in assay [9], 17.3% (inactive). In assay [2], this molecule came in with a nuclei count of 155%. Also, the z-score in [3] (setting [10]) was -0.373; in [3] (setting [11]) it was -0.831; in [3] (setting [12]), -0.956. In addition, in assay [5], the fluorescence slope is -0.249 (inactive). Besides, the NADPH fluorescence slope in assay [6] was 1.9e-05 (inactive). The slope in [7] is 0.00506 (inactive). In assay [8], the molecule was classed as inactive.
